ChEMBL document CHEMBL1124333, “Prostaglandin photoaffinity probes: synthesis and biological activity of azide-substituted 16-phenoxy- and 17-phenyl-PGF2 alpha prostaglandins” (J Med Chem, 1989)

Assays:
[1] = Relative ratio in comparison with PGF2-alpha in bovine corpus lutea membranes; format: cell membranes
[2] = Relative ratio in comparison with PGF2-alpha in ovine luteal cells; format: cell-based
[3] = target: T1, Prostaglandin F2-alpha receptor (Bos taurus, UniProt P37289); assay: Binding potency towards Prostaglandin F2 alpha receptor (competitive binding) with natural [3H]-PGF 2 alpha in bovine corpora lutea plasma membranes (BCLM)
T1 sequence (P37289 whole entry): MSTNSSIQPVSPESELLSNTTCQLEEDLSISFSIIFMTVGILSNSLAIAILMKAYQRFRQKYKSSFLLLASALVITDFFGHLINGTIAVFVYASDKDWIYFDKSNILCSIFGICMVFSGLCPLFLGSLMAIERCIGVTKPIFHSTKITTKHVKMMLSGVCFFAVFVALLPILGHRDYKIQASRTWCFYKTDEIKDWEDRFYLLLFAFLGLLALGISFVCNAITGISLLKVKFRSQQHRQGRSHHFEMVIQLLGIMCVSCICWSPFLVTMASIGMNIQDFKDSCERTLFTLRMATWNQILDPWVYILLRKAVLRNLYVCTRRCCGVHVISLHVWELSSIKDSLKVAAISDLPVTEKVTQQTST
Procedure, shortened: (§1)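 Bovine corpora lutea were homogenized in ice-cold 10 mM Tris-HCl pH 7.0 with 250 mM sucrose, 1 mM CaCl2, BSA, indomethacin, DTT and protease inhibitors. Membranes were pelleted at 17339g and resuspended at about 1-2 mg protein/mL. They were diluted 1:1 with serum-free culture medium and incubated 90 min, to equilibrium, with [3H]PGF2α and competitor.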

[4] = target: T1, Prostaglandin F2-alpha receptor; assay: Binding potency towards PGF-2 alpha receptor (competitive binding) with natural [3H]-PGF 2 alpha in bovine corpora lutea plasma membranes (BCLM); procedure, shortened: as §1
[5] = Relative ratio in comparison with PGF2-alpha

SMILES | Ratio [1] | IC50 [3] [µM] | IC50 [4] [µM] | Ratio [5] | Ratio [2]
[N-]=[N+]=Nc1cc(O)cc(OC[C@H](O)/C=C/[C@@H]2[C@@H](C/C=C\CCCC(=O)O)[C@@H](O)C[C@H]2O)c1 | – | – | – | – | 250
[N-]=[N+]=Nc1ccc(CC[C@H](O)/C=C/[C@@H]2[C@@H](C/C=C\CCCC(=O)O)[C@@H](O)C[C@H]2O)cc1I | 50 | 7 | – | – | 8.1
COC(=O)CCC/C=C\C[C@@H]1C(/C=C/[C@H](O)CCc2ccccc2)[C@H](O)C[C@@H]1O (stereo not given in full) | 360 | – | 50 | – | –
[N-]=[N+]=Nc1ccc(OC[C@H](O)/C=C/[C@@H]2[C@@H](C/C=C\CCCC(=O)O)[C@@H](O)C[C@H]2O)c(O)c1 | 860 | 120 | – | – | –

Second part, led by results:

Ratio [1] | IC50 [3] [µM] | IC50 [4] [µM] | Ratio [5] | SMILES | Ratio [2]
1600 | 220 | – | – | [N-]=[N+]=Nc1ccc(CC[C@H](O)/C=C/[C@@H]2[C@@H](C/C=C\CCCC(=O)O)[C@@H](O)C[C@H]2O)c(O)c1 | 140
14 | – | 2 | – | COC(=O)CCC/C=C\C[C@@H]1C(/C=C/[C@@H](O)CCc2ccccc2)[C@H](O)C[C@@H]1O (stereo not given in full) | –
– | 68 | – | 490 | [N-]=[N+]=Nc1ccc(CC[C@@H](O)/C=C/[C@@H]2[C@@H](C/C=C\CCCC(=O)O)[C@@H](O)C[C@H]2O)cc1I | –
